The record followed here is ChEMBL document CHEMBL1944559, “Phosphodiesterase inhibitors. Part 3: Design, synthesis and structure-activity relationships of dual PDE3/4-inhibitory fused bicyclic heteroaromatic-dihydropyridazinones with anti-inflammatory and bronchodilatory activity” (Bioorg Med Chem, 2012).

Assay [1] deals with T1, cGMP-inhibited 3',5'-cyclic phosphodiesterase 3A (Homo sapiens, UniProt Q14432). Description: Inhibition of human PDE3A catalytic domain. In short, it runs like this: (§1)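 IC50 determined in enzyme inhibition assays on the core catalytic domains of PDE3A and PDE4B, following previously reported protocols, from at least three experiments; roflumilast run as positive control.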
T1 sequence (Q14432 whole entry, the tested form may be a part): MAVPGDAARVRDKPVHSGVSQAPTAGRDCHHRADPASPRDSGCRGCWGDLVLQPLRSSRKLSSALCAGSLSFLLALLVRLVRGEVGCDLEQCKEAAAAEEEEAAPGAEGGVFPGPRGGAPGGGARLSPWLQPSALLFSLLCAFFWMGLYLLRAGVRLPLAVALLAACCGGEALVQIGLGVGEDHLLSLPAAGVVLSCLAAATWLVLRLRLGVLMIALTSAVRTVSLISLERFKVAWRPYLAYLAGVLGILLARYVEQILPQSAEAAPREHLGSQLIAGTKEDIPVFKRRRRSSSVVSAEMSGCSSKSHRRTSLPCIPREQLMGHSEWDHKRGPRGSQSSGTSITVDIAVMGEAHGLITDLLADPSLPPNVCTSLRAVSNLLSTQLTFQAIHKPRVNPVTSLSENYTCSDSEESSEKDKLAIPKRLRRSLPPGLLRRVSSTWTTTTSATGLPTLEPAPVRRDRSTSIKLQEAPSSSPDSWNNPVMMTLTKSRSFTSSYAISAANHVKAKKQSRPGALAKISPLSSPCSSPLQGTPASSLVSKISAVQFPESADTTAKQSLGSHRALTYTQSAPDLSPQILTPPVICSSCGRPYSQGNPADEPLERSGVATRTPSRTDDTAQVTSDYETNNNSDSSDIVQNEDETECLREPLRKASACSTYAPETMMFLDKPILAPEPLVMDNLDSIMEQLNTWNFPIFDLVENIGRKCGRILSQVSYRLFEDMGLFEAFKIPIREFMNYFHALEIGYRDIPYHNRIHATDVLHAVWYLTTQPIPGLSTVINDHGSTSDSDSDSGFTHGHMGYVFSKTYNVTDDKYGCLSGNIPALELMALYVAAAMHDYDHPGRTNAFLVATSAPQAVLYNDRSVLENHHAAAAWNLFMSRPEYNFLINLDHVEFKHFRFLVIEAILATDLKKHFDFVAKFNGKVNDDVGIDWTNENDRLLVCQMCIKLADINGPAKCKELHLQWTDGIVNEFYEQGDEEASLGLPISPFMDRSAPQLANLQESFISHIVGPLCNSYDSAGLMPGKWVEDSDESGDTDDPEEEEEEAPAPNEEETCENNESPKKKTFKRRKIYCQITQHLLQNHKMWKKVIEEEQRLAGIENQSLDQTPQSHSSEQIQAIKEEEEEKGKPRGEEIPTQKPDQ

The target of assay [2] is T2, 3',5'-cyclic-AMP phosphodiesterase 4B (Homo sapiens, UniProt Q07343). Nature of the assay: Inhibition of human PDE4B catalytic domain. In a few lines:
as §1

The test system of assay [3] is Cavia porcellus. Description: Inhibition of histamine-induced bronchoconstriction in Hartley guinea pig at 0.1 mg/kg, iv administered 30 mins prior histamine challenge. The format is functional. In short, it runs like this:
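Guinea pigs given compound iv at 0.1 mg/kg before histamine challenge; bronchoconstriction measured by an established procedure; result expressed as % inhibition of constriction relative to control.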

Assay [4] concerns Cavia porcellus. Nature of the assay: Inhibition of histamine-induced bronchoconstriction in Hartley guinea pig at 1 mg/kg, po administered 30 mins prior histamine challenge. It counts as functional. In a few lines:
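Oral dosing at 1 mg/kg in guinea pigs before histamine challenge, by an established procedure; scored against control as ++ (≥70% inhibition of bronchoconstriction) or + (30–69%).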

A further assay has as its system Rattus norvegicus. Nature of the assay: Antiinflammatory activity in Wistar rat assessed as inhibition of LPS-induced TNFalpha release at 1 mg/kg, po. The format is functional.
The target of assay [5] is T1, cGMP-inhibited 3',5'-cyclic phosphodiesterase 3A. Nature of the assay: Ratio of KCA-1450 IC50 to compound IC50 for human PDE3A catalytic domain.
Assay [6] deals with T2, 3',5'-cyclic-AMP phosphodiesterase 4B. Description: Ratio of KCA-1450 IC50 to compound IC50 for human PDE4B catalytic domain.

Molecules are shown by their SMILES.

T2 sequence (Q07343 whole entry, the tested form may be a part): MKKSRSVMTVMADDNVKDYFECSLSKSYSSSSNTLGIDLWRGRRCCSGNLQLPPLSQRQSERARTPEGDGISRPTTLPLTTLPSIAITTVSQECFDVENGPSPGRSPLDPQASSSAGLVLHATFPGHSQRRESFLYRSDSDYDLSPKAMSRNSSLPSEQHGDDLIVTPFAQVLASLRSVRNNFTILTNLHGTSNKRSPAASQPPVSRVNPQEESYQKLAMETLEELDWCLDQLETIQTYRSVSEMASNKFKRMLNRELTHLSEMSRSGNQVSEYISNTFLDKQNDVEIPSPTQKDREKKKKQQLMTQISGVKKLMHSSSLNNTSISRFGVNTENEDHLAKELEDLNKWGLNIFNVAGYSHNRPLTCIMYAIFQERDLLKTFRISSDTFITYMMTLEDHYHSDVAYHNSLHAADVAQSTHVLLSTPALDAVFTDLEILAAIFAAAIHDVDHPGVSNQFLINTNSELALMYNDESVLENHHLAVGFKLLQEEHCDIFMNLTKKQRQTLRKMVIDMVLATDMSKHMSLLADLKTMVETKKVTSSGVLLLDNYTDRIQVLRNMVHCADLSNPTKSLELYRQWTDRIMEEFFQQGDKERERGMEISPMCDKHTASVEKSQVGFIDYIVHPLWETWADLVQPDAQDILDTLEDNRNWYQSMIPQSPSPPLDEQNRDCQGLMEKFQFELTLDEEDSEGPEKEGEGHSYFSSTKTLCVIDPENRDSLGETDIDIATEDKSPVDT

What is called IC50 is the concentration at which inhibition is half-maximal. A higher IC50 goes with a need for much substance. In the case of `COc1ccc(C2=NNC(=O)CC2C)c2nc(C(F)(F)F)nn12` (racemic), the figures for the IC50 in assay [1] and in assay [2] were 10.2 µM and 430 nM, respectively.

The term inhibition in vivo denotes the percentage by which the read-out fell short of the control. On to `COc1ccc(C2=NNC(=O)CC2C)n2cc(C(F)(F)F)nc12` (racemic), for which the IC50 in assay [1] amounted to 1.45 µM; in assay [2], 260 nM. In the assay with Cavia porcellus [3], this compound showed an inhibition in vivo at 0.1 mg/kg of 99%. The figures for the inhibition in vivo at 1 mg/kg in the assay on Cavia porcellus [4] and with Rattus norvegicus were greater than 30% and 62%, respectively.

In the case of `COc1ccc(C2=NNC(=O)CC2C)c2oc(C(F)(F)F)nc12` (racemic), the IC50 in assay [1] was found to be 5.74 µM; in assay [2] it was 1010 nM.

Consider `COc1ccc(C2=NNC(=O)CC2C)c2nc(C(F)(F)F)oc12` (racemic), for which the IC50 in assay [1] stood at 6.43 µM; in assay [2], 1520 nM.

Consider `COc1ccc(C2=NNC(=O)CC2C)c2sc(C(F)(F)F)nc12` (racemic), for which the IC50 in assay [1] stood at 0.15 µM; in assay [2] it was 21 nM. This compound also returned an inhibition in vivo at 0.1 mg/kg in the assay with Cavia porcellus [3] of 97%. The inhibition in vivo at 1 mg/kg is no less than 70% in the assay on Cavia porcellus [4] and 80% in the assay with Rattus norvegicus. Besides, the Ratio IC50 in assay [5] was found to be 16; in assay [6], 3.

Consider `COc1ccc(C2=NNC(=O)CC2C)c2cc(C(F)(F)F)sc12` (racemic), for which the IC50 in assay [1] was 2.85 µM; in assay [2], 280 nM. For the same compound, in the assay with Cavia porcellus [3], the inhibition in vivo at 0.1 mg/kg came out at 17%.

`COc1ccc(C2=NNC(=O)CC2C)c2ccc(C(F)(F)F)nc12` (racemic): the IC50 in assay [1] was determined as 0.97 µM; in assay [2], 350 nM. Also, in the assay on Cavia porcellus [3], the inhibition in vivo at 0.1 mg/kg was 99%. In addition, the results for the inhibition in vivo at 1 mg/kg with Cavia porcellus [4] and in the assay with Rattus norvegicus were no less than 70% and 68%, respectively. Besides, the Ratio IC50 in assay [5] came out at 2.5.

Turning to `COc1ccc(C2=NNC(=O)CC2C)c2[nH]c(C(F)(F)F)nc12` (racemic), the IC50 in assay [1] stood at 22.2 µM; in assay [2], 300 nM.

On to `COc1ccc(C2=NNC(=O)CC2C)c2cc(C(F)(F)F)oc12` (racemic), for which the results for the IC50 in assay [1] and in assay [2] were 19.8 µM and 380 nM, respectively.

Consider `CCc1cc2c(C3=NNC(=O)CC3C)ccc(OC)n2c1` (racemic), for which the IC50 in assay [1] was 20.7 µM; in assay [2], 3490 nM.
